From the array DNA melting data of Ke et al. (doi:10.1101/2024.01.08.574731) come the findings set out here.

Data set [1] is described as follows: folding enthalpy; higher = less favourable; fluorescence melt of hairpins on a sequencing array, two-state fit. The note with it: sodium 0.088 M. In short, it runs like this: (§1)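 With Cy3 and quencher oligos annealed, library hairpins on a sequenced MiSeq flow cell were imaged for Cy3 fluorescence in 50 mM Na-HEPES pH 8.0, 25 mM NaCl, in 2.5 °C steps up to 60 °C. Melting temperature and folding enthalpy were derived from bootstrapped two-state fits of signals normalised to pre-quench Cy3 and to control constructs. Four replicates were combined by inverse variance, with fitted temperatures raised by 9.35 °C to match UV melts.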

The nature of data set [2]: melting temperature; fluorescence melt of hairpins on a sequencing array, two-state fit, raised by 9.35 °C to match UV melts. To be noted: sodium 0.088 M. Summed up:
as §1

GATCGCCGATGCGATC ((((((....)))))): the folding enthalpy in data set [1] was -32 kcal/mol. Besides, in data set [2], the Tm was 66.6 °C.
As for GATCGCCGGTGCGATC ((((((....)))))), the folding enthalpy in data set [1] is -35.1 kcal/mol. Besides, the Tm in data set [2] was found to be 66 °C.
Taken in the same sequence, the figures for GATCGCCGTCGCGATC ((((((....)))))) were -36.5 kcal/mol and 66.6 °C.
The like results for GATCGCCTACGCGATC ((((((....)))))) were, in that order, -39.5 kcal/mol and 67.4 °C.
Turning to GATCGCCTGCGCGATC ((((((....)))))), in data set [1], the folding enthalpy was -32 kcal/mol. Further, in data set [2], the Tm worked out at 67.2 °C.
In the case of GATCGCGAAAGCGATATC ((((((....)))..))), the folding enthalpy in data set [1] is -11.8 kcal/mol. For the same sequence, in data set [2], the Tm is 59.2 °C.
As to GATCGCGAGTGCGATC ((((((....)))))), the folding enthalpy in data set [1] is -33.8 kcal/mol. Also, the Tm in data set [2] turned out to be 66.3 °C.
The like results for GATCGCGATGGCGATC ((((((....)))))) were, in that order, -37.7 kcal/mol and 68.8 °C.
Take GATCGCGCTGGCGATC ((((((....)))))): the folding enthalpy in data set [1] is -32.5 kcal/mol. Further, the Tm in data set [2] was found to be 68.9 °C.
Take GATCGCGGAAACGTGATC ((((.((....)).)))): the folding enthalpy in data set [1] is -38.6 kcal/mol. Besides, the Tm in data set [2] worked out at 57.5 °C.
On to GATCGCGGGGCGATC ((((((...)))))), for which the folding enthalpy in data set [1] was -29.8 kcal/mol. Further, in data set [2], the Tm is 68 °C.
Turning to GATCGCGGGTGCGATC ((((((....)))))), in data set [1], the folding enthalpy is -34.5 kcal/mol. The Tm in data set [2] was 68.4 °C.
For the sequence GATCGCGGTTGCGATC ((((((....)))))), the folding enthalpy in data set [1] was -25.1 kcal/mol. Besides, in data set [2], the Tm came out at 68.9 °C.
GATCGCTAACGCGATC ((((((....)))))): in data set [1], the folding enthalpy is -35.7 kcal/mol. In addition, the Tm in data set [2] turned out to be 66.5 °C.
For the sequence GATCGCTAAGGCGATC ((((((....)))))), in data set [1], the folding enthalpy was -39.2 kcal/mol. Also, the Tm in data set [2] came to 67.8 °C.
For GATCGCTAGGGCGATC ((((((....)))))), the folding enthalpy in data set [1] was -34.8 kcal/mol. The Tm in data set [2] came to 68.2 °C.
For GATCGCTCAAGCGATC ((((((....)))))), the folding enthalpy in data set [1] was -43.6 kcal/mol. Also, the Tm in data set [2] amounted to 68 °C.
Regarding GATCGGAAACCGATC ((((((...)))))), the folding enthalpy in data set [1] is -38 kcal/mol. For the same sequence, in data set [2], the Tm came to 56 °C.
GATCGGAAAGCCGATC ((((((....)))))): the folding enthalpy in data set [1] was -35.4 kcal/mol. Further, the Tm in data set [2] was found to be 51.3 °C.
GATCGGAAGCCCGATC ((((((....)))))): the folding enthalpy in data set [1] was -36.5 kcal/mol. For the same sequence, the Tm in data set [2] amounted to 54.1 °C.
Turning to GATCGGAAGTCCGATC ((((((....)))))), in data set [1], the folding enthalpy was -38.9 kcal/mol. Further, the Tm in data set [2] was determined as 55.2 °C.
Regarding GATCGGACACCCGATC ((((((....)))))), the folding enthalpy in data set [1] is -41.5 kcal/mol. Moreover, in data set [2], the Tm came to 54.7 °C.
Turning to GATCGGACATCCGATC ((((((....)))))), in data set [1], the folding enthalpy is -38.7 kcal/mol. Further, in data set [2], the Tm was 55.3 °C.
Regarding GATCGGACCTCCGATC ((((((....)))))), in data set [1], the folding enthalpy is -40.7 kcal/mol. Further, the Tm in data set [2] is 56.6 °C.
For the sequence GATCGGACGACCGATC ((((((....)))))), the folding enthalpy in data set [1] is -35.1 kcal/mol. The Tm in data set [2] was found to be 57.3 °C.
As for GATCGGACGCCCGATC ((((((....)))))), the folding enthalpy in data set [1] was -38 kcal/mol. Moreover, the Tm in data set [2] is 57.3 °C.
Take GATCGGACTACCGATC ((((((....)))))): the folding enthalpy in data set [1] is -36.6 kcal/mol. Moreover, the Tm in data set [2] turned out to be 55.6 °C.
For the sequence GATCGGACTTCCGATC ((((((....)))))), in data set [1], the folding enthalpy was -42.3 kcal/mol. The Tm in data set [2] worked out at 57.2 °C.
For the sequence GATCGGAGAACCGATC ((((((....)))))), the folding enthalpy in data set [1] is -33.8 kcal/mol. The Tm in data set [2] was 52.6 °C.
On to GATCGGAGCCCGATC ((((((...)))))), for which the folding enthalpy in data set [1] is -31.2 kcal/mol. For the same sequence, the Tm in data set [2] turned out to be 53.4 °C.
Turning to GATCGGAGGCCGATC ((((((...)))))), the folding enthalpy in data set [1] is -40.3 kcal/mol. Also, in data set [2], the Tm came to 55.8 °C.
As to GATCGGAGGTCCGATC ((((((....)))))), the folding enthalpy in data set [1] is -31.5 kcal/mol. For the same sequence, the Tm in data set [2] was 57.6 °C.
The like results for GATCGGATAACCGATC ((((((....)))))) were, in that order, -35.1 kcal/mol and 56.2 °C.
Take GATCGGATCCCCGATC ((((((....)))))): the folding enthalpy in data set [1] is -41.4 kcal/mol. Moreover, the Tm in data set [2] worked out at 54 °C.
Taken in the same sequence, the figures for GATCGGATCCCGATC ((((((...)))))) were -38 kcal/mol and 56 °C.
Regarding GATCGGATCTCCGATC ((((((....)))))), the folding enthalpy in data set [1] was -40.4 kcal/mol. Also, the Tm in data set [2] was found to be 56.7 °C.
The like results for GATCGGATGTCCGATC ((((((....)))))) were, in that order, -38.2 kcal/mol and 56.8 °C.
For GATCGGCAATCCGATC ((((((....)))))), the folding enthalpy in data set [1] was -44.7 kcal/mol. The Tm in data set [2] turned out to be 55 °C.
